PGC1a acetyl inh = inhibitors of PGC1a acetylation signal, primary screen, cell-based, U2OS, AlphaScreen, inhibitor mode. AlphaScreen anti-acetyl-lysine; with virally co-expressed GCN5 acetyltransferase. inhibition, % at 15.6 µM. hit rate 0.17% among 350,000. AID 651687, 2012;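 active = every replicate shows inhibition of at least 40%; inconclusive = mean inhibition at least 40% but some replicate below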;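 note: 0% = neutral control wells and 100% = positive control wells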
Cneo AK release = Cryptococcus neoformans cell lysis inducers, primary screen, AK release luminescence, single concentration; C. neoformans lysis, adenylate kinase release luminescence, 4 h; normalised: neutral wells 0, clomiphene wells 100; lysis activity, % at 15 µM; hit rate 0.2% among 360,000; AID 651654, 2012;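 active = mean lysis activity across replicates of at least 80%, whatever share of replicates individually reach that level; inactive = mean lysis activity below 80%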
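Test system: log-phase Cryptococcus neoformans yeast cells; Quantity: yeast cell density of 5 × 10^6 cells/mL; Buffer or medium: YPD; Doses: single compound concentration per well; Timing: 4 h at 37 °C static, read 1 h later; Measured by: AK luminescence; Read-out basis: lysis from increased AK signal; Control set: Clomiphene as positive control.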
Vif imaging = HIV Vif self-association inhibitors, primary screen, imaging, HEK293T, single point | HEK293T cells, Vif self-association by quenched fluorescence, 24 h | inhibition, % at 7.49 µM | hit rate 0.35% among 340,000; in the data active = inhibition above about 50%, passing the limit was not always enough; inconclusive = no clear call, values can overlap the other calls; inactive = below about 31%
PglD inh = C. jejuni PglD acetyltransferase inhibitors, primary screen, biochemical, DTNB colorimetric, single point; UDP-N-acetylbacillosamine N-acetyltransferase PglD (Campylobacter jejuni); purified PglD enzyme, DTNB colorimetric CoA detection; inhibition, % at 12.5 µM; hit rate 0.098% among 360,000; in the data active = inhibition above about 16%, passing the limit was not always enough; inconclusive = no clear call, values can overlap the other calls
Ecoli rRNA inh = reduced GFP signal of wild-type E. coli, primary screen, bacterial rRNA inhibitor project, GFP/RFP fluorescence, OD600, single point. hit rate 1.6% among 350,000. GFP signal change (wild-type ribosome), % (no concentration beside the values). E. coli WT GFP vs humanized-ribosome RFP mutants, 24 h; hits give low values; DMSO median 0, no signal -100;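 active = significant combined selectivity score with lowered wild-type GFP, culture density cut under 30%, mutant RFP and density less affected; inactive = any of these conditions unmet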
FGF22 binding = binders of human FGF22 protein, primary screen, FGF22 synaptogenesis inhibitor project, biophysical, thermal shift, single point; Fibroblast growth factor 22 (Homo sapiens), Q9HCT0; recombinant FGF22 thermal shift, SYPRO orange fluorescence; percent of sucrose octasulfate shift, DMSO zero; activity (Tm shift, normalised), % at 9.99 µM; hit rate 1.5% among 340,000;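 active = mean Tm shift, scaled 0 neutral to 100 positive control, at about 1.3% or above, every replicate too, limit read from the data; inconclusive = no clear call, values can overlap the other calls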
Target sequence (Q9HCT0 whole entry, looked up): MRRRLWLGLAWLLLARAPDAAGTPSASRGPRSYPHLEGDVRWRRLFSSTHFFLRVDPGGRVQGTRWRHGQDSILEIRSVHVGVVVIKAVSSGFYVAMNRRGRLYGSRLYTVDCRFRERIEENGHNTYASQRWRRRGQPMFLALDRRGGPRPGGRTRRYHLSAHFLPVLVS
AID977621 = growth inhibition of wild-type GFP E. coli, dose response, H69 mutant RFP, cherry-pick; shares compounds with Ecoli rRNA inh; E. coli wild-type GFP strain growth, fluorescence, 24 h; activity change, negative = inhibition at 50 µM; 1,900 tested, under 10 active; AID 977621, 2014;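 active = Wild-type ribosome reporter drop at least double the humanized mutant ribosome reporter drop, growth loss under a set limit; inconclusive = no clear call, values can overlap the other calls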;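 note: wild-type GFP and H69 mutant RFP strains grown together 50/50 in each well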
AID977628 = E. coli growth inhibition, wild-type GFP versus h24 humanized RFP strain, dose response, h24 mutant RFP vs wild-type GFP, cherry-pick; shares compounds with Ecoli rRNA inh; AID 977628, 2014; 1,900 tested, under 10 active; activity change, negative = inhibition at 50 µM; E. coli WT GFP strain growth, fluorescence, 24 h;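 active = compound lowering the normal-ribosome reporter at least twice as much as the humanized-ribosome reporter, growth loss under a set limit; inconclusive = no clear call, values can overlap the other calls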;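 note: wild-type GFP and h24 humanized RFP strains co-cultured 1 to 1 per well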
Active calls of the source: *. In the library only some 2.9% were active in any assay of this set; here they are far more common.

How did COc1ccc(C#Cc2ccc([C@@H]3[C@@H](CO)N4CCCCN(C(=O)Nc5ccccc5F)C[C@H]34)cc2)cc1 do in these assays?
PGC1a acetyl inh: 1.8; Cneo AK release: -3.4; PglD inh: 2.5; Ecoli rRNA inh: -34.9*; FGF22 binding: -0.6; AID977621: -4.96; AID977628: inconclusive

Results for CC(=O)Nc1ccc(N2CCOCC2)c(S(=O)(=O)Nc2ccccc2Cl)c1 ?
Cneo AK release: 0.2; Vif imaging: 4.3; PglD inh: -3.4; Ecoli rRNA inh: 1.3; FGF22 binding: 0.3

How did CN1C(=O)c2cc(NC(=O)Cc3ccccc3)ccc2OC[C@@H]2O[C@@H](CC(=O)NC3CCC3)CC[C@@H]21 do in these assays?
PGC1a acetyl inh: -2.5; Cneo AK release: -3.4; PglD inh: 2.3; Ecoli rRNA inh: -0.2; FGF22 binding: 0.0

What do the screens show for `C=CCn1c(=O)/c(=C\c2ccsc2)s/c1=C(/C#N)C(=O)NCCN1CCOCC1`?
PGC1a acetyl inh: -1.8; Cneo AK release: -0.3; Vif imaging: 16.4; PglD inh: -8.4

Results for CCc1nc2c(nnn2Cc2ccc(F)cc2)c(=O)[nH]1 ?
PGC1a acetyl inh: 6.2; Cneo AK release: -0.1; Vif imaging: 5.4; PglD inh: -1.5; Ecoli rRNA inh: 8.5

How did Cc1ccc(NC(=O)c2ccccc2F)c(NC(=O)c2ccccc2F)c1 do in these assays?
PGC1a acetyl inh: -16.0; Cneo AK release: -0.8; Vif imaging: -0.9; PglD inh: 4.0; Ecoli rRNA inh: -20.4*; FGF22 binding: 0.0; AID977621: -15.6; AID977628: -16.9

Results for O=C(COc1cccc2c1CCN(Cc1ccc(Br)cc1)C2=O)N1CCOCC1 ?
Vif imaging: -8.5; Ecoli rRNA inh: -27.8*; FGF22 binding: 42.6; AID977621: 7.3; AID977628: -5.11

Results for C[C@@H]1CN([C@@H](C)CO)C(=O)c2cccc(NC(=O)c3nc4ccccc4s3)c2O[C@@H]1CN(C)C(=O)NC1CCCCC1 ?
PGC1a acetyl inh: 20.5; Cneo AK release: 2.7; PglD inh: -7.3; Ecoli rRNA inh: -9.7; FGF22 binding: -0.8

What do the screens show for `C=CCn1c(SCC(=O)Nc2ccc3c(c2)OCCO3)nnc1-c1ccco1`?
Cneo AK release: -1.7; Vif imaging: -6.2; PglD inh: 0.7; Ecoli rRNA inh: -16.7*; FGF22 binding: 0.1; AID977628: -14.2

What do the screens show for `CC(C)(C)OC(=O)NCCOCCOCCNc1ncnc2ccc(Br)cc12`?
PGC1a acetyl inh: 16.7; Cneo AK release: 1.9; FGF22 binding: 0.2

Results for COCCN(C(=O)c1ccccc1F)c1nnc(-c2ccc(OC)cc2)s1 ?
Cneo AK release: -1.6; Vif imaging: -0.8; PglD inh: -12.6; Ecoli rRNA inh: -24.2*; FGF22 binding: -0.1; AID977621: 1.59; AID977628: inconclusive

How did COCC(=O)N1[C@@H](CO)[C@H](c2ccccc2)C12CN(C(=O)c1ccccc1)C2 do in these assays?
Ecoli rRNA inh: 0.0

Results for NS(=O)(=O)c1ccc(NC(=O)CCC(=O)O)cc1 ?
PGC1a acetyl inh: 22.0; Cneo AK release: -1.3; Vif imaging: -8.4; PglD inh: 3.9; Ecoli rRNA inh: -11.0*; FGF22 binding: 0.0; AID977621: -6.26; AID977628: inconclusive

How did COc1cccc(S(=O)(=O)N2CCCCN3[C@H](CO)[C@H](c4ccc(C#CC(C)C)cc4)[C@@H]3C2)c1 do in these assays?
PGC1a acetyl inh: -7.3; Cneo AK release: -1.2; PglD inh: -3.7; Ecoli rRNA inh: -3.5; FGF22 binding: 0.2; AID977621: 4.6

How did Cc1ccc(NC(=O)c2ccc3ncsc3c2)cc1S(=O)(=O)N(C)C do in these assays?
Ecoli rRNA inh: -23.3*; FGF22 binding: 0.0; AID977621: -4.69

What do the screens show for `O=C(O)CSc1nnc(-c2ccc(Cl)cc2Cl)n1-c1ccc(Br)cc1`?
PGC1a acetyl inh: 17.1; Cneo AK release: 6.9; Vif imaging: 5.0; PglD inh: -3.2; Ecoli rRNA inh: -29.9*; FGF22 binding: -0.3; AID977621: -15.7

How did CCc1cc2c(=O)n(Cc3ccccc3)c(SC3CCOC3=O)nc2s1 (stereo not given) do in these assays?
PGC1a acetyl inh: 2.2; Cneo AK release: 2.7; Vif imaging: -2.6; PglD inh: -2.2; Ecoli rRNA inh: -23.5*; FGF22 binding: 0.1; AID977621: -16.6

What do the screens show for `C=C1c2cc3c(cc2NC(=S)N1Cc1ccccc1)OCO3`?
PGC1a acetyl inh: -2.9; Cneo AK release: 4.3; Vif imaging: 2.0; PglD inh: 3.5; Ecoli rRNA inh: -27.0*; FGF22 binding: 0.1; AID977621: -7.9; AID977628: -3.83

What do the screens show for `Cc1cccc(C(=O)NCC(=O)NCCSc2ccc(Br)cc2)c1`?
PGC1a acetyl inh: 3.3; Cneo AK release: 1.4; Vif imaging: -11.0; PglD inh: 1.9; Ecoli rRNA inh: -22.3*; FGF22 binding: 0.3; AID977621: -10.1

Results for COc1ccccc1-c1ccc([C@H]2[C@@H](C#N)N(C(=O)C3CC3)[C@H]2CO)cc1 ?
PGC1a acetyl inh: -4.0; Cneo AK release: 4.0; PglD inh: 0.1; Ecoli rRNA inh: -0.1; FGF22 binding: 0.0

How did Cc1cc(C(=O)OCC(=O)Nc2cccc(S(N)(=O)=O)c2)c2ccccc2n1 do in these assays?
PGC1a acetyl inh: 9.3; Cneo AK release: -1.2; Vif imaging: -4.7; PglD inh: 4.2; Ecoli rRNA inh: -20.2*; FGF22 binding: -0.1; AID977621: -6.54

What do the screens show for `Cc1ccccc1NC(=O)Nc1cc(-c2ccccc2)nn1C`?
PGC1a acetyl inh: 6.1; Vif imaging: -5.5; Ecoli rRNA inh: -3.0; FGF22 binding: -0.2

How did CC=Cc1ccc2n(c1=O)C[C@H]1[C@H](CO)[C@@H](C(=O)N3CCc4ccccc4C3)[C@@H]2N1Cc1ccccc1 (mixture of isomers) do in these assays?
Cneo AK release: -1.2; PglD inh: 1.1; Ecoli rRNA inh: -3.9; FGF22 binding: 0.0

Source: PubChem BioAssay
